# Measurements from different studies.
# Sialidase-2: Sialidase-2 (Homo sapiens, UniProt Q9Y3R4)
# ACHE: Acetylcholinesterase (ACHE, Homo sapiens, UniProt P22303)
# FABP4: Fatty acid-binding protein, adipocyte (FABP4, Homo sapiens, UniProt P15090)
# DPP4: Dipeptidyl peptidase 4 (DPP4, Homo sapiens, UniProt P27487)
Structure (SMILES),target,assay,setting,IC50
CCCCNC(=O)N[C@H]1[C@H]([C@H](O)[C@H](O)CO)OC(C(=O)O)=C[C@@H]1O,Sialidase-2,"enzyme activity, inhibitor",,380 µM
CC(C)(C)c1cccc(C=Nc2ccc(SCc3cc(=O)c(O)co3)cc2)c1,ACHE,"enzyme activity, inhibitor, Ellman",,6.45 µM
O=C(O)C1=C[C@H](O)[C@@H](n2cc(-c3ccc(-c4ccccc4)cc3)nn2)[C@H]([C@H](O)[C@H](O)CO)O1,Sialidase-2,"enzyme activity, inhibitor",,270 µM
COc1cc(-c2nc3ccccc3s2)cc(NC(C)=O)c1OCC(=O)N[C@H](Cc1ccccc1)C(=O)O,ACHE,"enzyme activity, inhibitor, Ellman",,> 246 µM
CCCCCC(=O)N(C)[C@H]1[C@H]([C@H](O)[C@H](O)CO)OC(C(=O)O)=C[C@@H]1O,Sialidase-2,"enzyme activity, inhibitor",,140 µM
O=C(O)C(F)(F)C(F)(F)C(F)(F)C(F)(F)C(F)(F)C(F)(F)F,FABP4,"ligand displacement, fluorescence",pH 7.5,11 µM
CC(C)(C)c1ccc(C=Nc2ccc(SCc3cc(=O)c(O)co3)cc2)cc1,ACHE,"enzyme activity, inhibitor, Ellman",,17.4 µM
CC(=O)c1c(C)c2cnc(Nc3ccc(C4CCN(CCS(C)(=O)=O)CC4)cn3)nc2n(C2CCCC2)c1=O,"Cyclin-dependent kinase 9 (CDK9, Homo sapiens, UniProt P50750)","enzyme activity, inhibitor, mobility shift",,> 0.75 µM
NS(=O)(=O)C(F)(F)C(F)(F)C(F)(F)C(F)(F)C(F)(F)C(F)(F)C(F)(F)C(F)(F)F,FABP4,"ligand displacement, fluorescence",pH 7.5,17 µM
CCc1ccccc1C=Nc1ccc(SCc2cc(=O)c(O)co2)cc1,ACHE,"enzyme activity, inhibitor, Ellman",,5.38 µM
CC(C)CNC(=O)N[C@H]1[C@H]([C@H](O)[C@H](O)CO)OC(C(=O)O)=C[C@@H]1O,Sialidase-2,"enzyme activity, inhibitor",,30 µM
CC(C)C[C@H](NC(=O)[C@H](CO)NC(=O)[C@@H](NC(=O)[C@@H]1CCCN1C(=O)[C@@H](N)CCCCN)C(C)C)C(=O)N[C@@H](CO)C(=O)N[C@@H](Cc1ccc(O)cc1)C(=O)N[C@@H](CCCNC(=N)N)C(=O)NCC(=O)NCC(=O)N[C@H](CC(C)C)C(=O)NCC(=O)N[C@H](C)C(=O)N[C@H](CO)C(=O)N[C@H](Cc1c[nH]c2ccccc12)C(=O)N[C@H](Cc1c[nH]cn1)C(=O)N[C@H](CCCNC(=N)N)C(=O)N[C@@H](Cc1ccc2ccccc2c1)C(=O)N[C@@H](CCCNC(=N)N)C(=O)N[C@@H](CCCNC(=N)N)C(N)=O,"C-X-C chemokine receptor type 4 (CXCR4, Homo sapiens, UniProt P61073)","ligand displacement in cells, fluorescence",,0.76 µM
COc1ccccc1C=Nc1ccc(SCc2cc(=O)c(O)co2)cc1,ACHE,"enzyme activity, inhibitor, Ellman",,6.23 µM
COc1cc(-c2nc3ccccc3s2)cc(NC(C)=O)c1OCC(=O)N[C@@H](CC(C)C)C(=O)O,ACHE,"enzyme activity, inhibitor, Ellman",,> 264 µM
CCOC(=O)c1ccc(OC(=O)CCCCCN=C(N)N)cc1,"Tryptase beta-2 (TPSB2, Homo sapiens, UniProt P20231)","enzyme activity, inhibitor",,0.00428 µM
CC(C)CCN[C@H]1[C@H]([C@H](O)[C@H](O)CO)OC(C(=O)O)=C[C@@H]1O,Sialidase-2,"enzyme activity, inhibitor",,70 µM
COC(=O)[C@H](C)NC(=O)COc1c(NC(C)=O)cc(-c2nc3ccccc3s2)cc1OC,ACHE,"enzyme activity, inhibitor, Ellman",,> 280 µM
COc1ccc(CCCCC(=O)C(F)(F)C(F)(F)F)cc1,"Phospholipase A2 group V (PLA2G5, Homo sapiens, UniProt P39877)","enzyme activity, inhibitor",,44.5 µM
CC[C@@H](C)[C@H](NC(=O)COc1c(NC(C)=O)cc(-c2nc3ccccc3s2)cc1OC)C(=O)OC,ACHE,"enzyme activity, inhibitor, Ellman",,> 256 µM
Cc1ccc(C=Nc2ccc(SCc3cc(=O)c(O)co3)cc2)cc1,ACHE,"enzyme activity, inhibitor, Ellman",,6.53 µM
CCCCCc1cn([C@H]2[C@H]([C@H](O)[C@H](O)CO)OC(C(=O)O)=C[C@@H]2O)nn1,Sialidase-2,"enzyme activity, inhibitor",,> 500 µM
O=c1cc(CSc2ccc(N=Cc3ccccc3Br)cc2)occ1O,ACHE,"enzyme activity, inhibitor, Ellman",,1.34 µM
COc1c2c(cc3c1-c1c(cc4c(c1OC)OCO4)C[C@H](C)[C@H](C)C3)OCO2,DPP4,"enzyme activity, inhibitor, fluorescence",,> 100 µM
O=c1cc(-c2ccc(O)c(O)c2)oc2cc(O)cc(O)c12,DPP4,"enzyme activity, inhibitor, fluorescence",,48 µM
O=c1cc(CSc2ccc(N=Cc3ccc(C(F)(F)F)cc3)cc2)occ1O,ACHE,"enzyme activity, inhibitor, Ellman",,13.3 µM
CCCCCC(=O)N[C@H]1[C@H]([C@H](O)[C@H](O)CO)OC(C(=O)O)=C[C@@H]1O,Sialidase-2,"enzyme activity, inhibitor",,8 µM
COc1ccc(C=Nc2ccc(SCc3cc(=O)c(O)co3)cc2)cc1,ACHE,"enzyme activity, inhibitor, Ellman",,20.5 µM
O=C(O)C(F)(F)C(F)(F)C(F)(F)C(F)(F)C(F)(F)C(F)(F)C(F)(F)C(F)(F)C(F)(F)C(F)(F)F,FABP4,"ligand displacement, fluorescence",pH 7.5,2.92 µM
CC(C)Cc1cn([C@H]2[C@H]([C@H](O)[C@H](O)CO)OC(C(=O)O)=C[C@@H]2O)nn1,Sialidase-2,"enzyme activity, inhibitor",,1.4 µM
